From ChEMBL document CHEMBL1157465, “Design, synthesis, and biological evaluation of novel 3-aryl-4-(1H-indole-3yl)-1,5-dihydro-2H-pyrrole-2-ones as vascular endothelial growth factor receptor (VEGF-R) inhibitors” (J Med Chem, 2008)

Columns and labels:
Ephrin type-B receptor 4 = Ephrin type-B receptor 4 (Homo sapiens, UniProt P54760); assay: Inhibition of human recombinant EPHB4
Outline: (§1)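 Recombinant human tyrosine kinases (EPHB4, TIE2, VEGF-R2, VEGF-R3), expressed in Sf9 insect cells as GST- or His-fusions, with poly(Glu,Tyr) 4:1 as substrate. Conditions: 1 µM [γ-33P]ATP, pH 7.5 HEPES buffer with Mg/Mn, DTT and vanadate, 30 °C for 80 min, 1% DMSO. Ten concentrations were tested and IC50 came from scintillation counting of incorporated 33P.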

Homo sapiens [1] = species: Homo sapiens; assay: Antiangiogenic activity in VEGF-induced HLMEC assessed as sprouts per bead at 1.3 uM after 24 hrs by sprouting assay; format: functional
Outline: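 HLMEC seeded on cytodex-3 microcarrier beads and embedded in 3D fibrinogen gel with 20 ng/mL VEGF plus compound at a final 1.3 or 2.6 µM (from 1 mM DMSO stock). Gel polymerised with 0.65 U/mL thrombin and overlaid with MCDB131, 5% FCS, 5% human serum and 200 U/mL Trasylol. Negative control: gel without growth factors. After 24 h, fixed in 1% PFA; sprouts per 50 beads counted microscopically. Triplicates per condition, n = 9 experiments.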

Angiopoietin-1 receptor = Angiopoietin-1 receptor (Homo sapiens, UniProt Q02763); assay: Inhibition of human recombinant TIE2; outline: as §1
[2] = biological target: Proto-oncogene tyrosine-protein kinase Src (Homo sapiens, UniProt P12931); assay: Inhibition of human recombinant SRC
Outline: (§2)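 Human kinases expressed in Sf9 cells via baculovirus as GST or His fusions and affinity purified. 33PanQinase assay in 60 mM HEPES-NaOH pH 7.5, 3 mM MgCl2, 3 mM MnCl2, 3 µM orthovanadate, 1.2 mM DTT, 1 µM [γ-33P]ATP, 1% DMSO; 30 °C, 80 min. Substrates: poly(Glu,Tyr) 4:1 for ERBB2, IGF1-R and SRC; poly(Ala,Glu,Lys,Tyr) 6:2:5:1 for FLT3. IC50 from 10 concentrations by scintillation counting.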

[3] = biological target: T1, Receptor-type tyrosine-protein kinase FLT3 (Homo sapiens, UniProt P36888); assay: Inhibition of human recombinant FLT3; outline: as §2
T1 sequence (P36888 whole entry): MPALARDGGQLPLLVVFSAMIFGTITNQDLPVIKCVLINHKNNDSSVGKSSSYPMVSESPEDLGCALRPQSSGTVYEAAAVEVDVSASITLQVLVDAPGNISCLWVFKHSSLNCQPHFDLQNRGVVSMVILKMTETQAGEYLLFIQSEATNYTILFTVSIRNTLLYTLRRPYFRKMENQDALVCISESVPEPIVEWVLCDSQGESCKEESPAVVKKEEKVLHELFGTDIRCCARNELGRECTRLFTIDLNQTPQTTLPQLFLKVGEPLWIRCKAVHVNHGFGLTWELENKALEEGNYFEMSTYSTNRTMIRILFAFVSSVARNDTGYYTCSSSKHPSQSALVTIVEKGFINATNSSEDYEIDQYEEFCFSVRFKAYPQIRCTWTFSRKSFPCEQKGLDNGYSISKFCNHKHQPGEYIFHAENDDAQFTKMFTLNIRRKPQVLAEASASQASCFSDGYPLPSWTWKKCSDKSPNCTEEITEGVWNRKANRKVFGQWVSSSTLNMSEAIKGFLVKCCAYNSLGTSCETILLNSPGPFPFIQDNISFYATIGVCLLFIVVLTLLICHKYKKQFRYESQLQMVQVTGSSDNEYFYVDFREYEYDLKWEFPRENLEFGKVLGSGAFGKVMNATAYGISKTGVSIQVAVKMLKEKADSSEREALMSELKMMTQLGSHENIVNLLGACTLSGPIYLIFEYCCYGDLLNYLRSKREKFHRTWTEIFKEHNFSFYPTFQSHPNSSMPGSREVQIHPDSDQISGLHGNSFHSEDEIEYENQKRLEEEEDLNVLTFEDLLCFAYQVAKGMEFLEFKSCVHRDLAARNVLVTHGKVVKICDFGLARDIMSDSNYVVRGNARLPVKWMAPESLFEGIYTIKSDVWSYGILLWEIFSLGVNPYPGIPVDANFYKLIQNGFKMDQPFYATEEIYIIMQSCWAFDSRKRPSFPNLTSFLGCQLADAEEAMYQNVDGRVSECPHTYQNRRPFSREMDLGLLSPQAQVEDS

[4] = biological target: Insulin-like growth factor 1 receptor (Homo sapiens, UniProt P08069); assay: Inhibition of human recombinant IGF1R; outline: as §2
[5] = biological target: Vascular endothelial growth factor receptor 3 (Homo sapiens, UniProt P35916); assay: Inhibition of human recombinant VEGFR3; outline: as §1
[6] = biological target: Vascular endothelial growth factor receptor 2 (Homo sapiens, UniProt P35968); assay: Inhibition of human recombinant VEGFR2; outline: as §1
[7] = biological target: Epidermal growth factor receptor (Homo sapiens, UniProt P00533); assay: Inhibition of human recombinant EGFR
[8] = biological target: Receptor tyrosine-protein kinase erbB-2 (Homo sapiens, UniProt P04626); assay: Inhibition of human recombinant ERBB2; outline: as §2
[9] = biological target: Casein kinase II subunit alpha (Homo sapiens, UniProt P68400); assay: Inhibition of human recombinant CK2A1
Outline: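 Human kinases expressed in Sf9 cells by baculovirus as GST or His fusions and affinity purified. Radiometric 33PanQinase assay: 60 mM HEPES-NaOH pH 7.5, 3 mM MgCl2, 3 mM MnCl2, 3 µM orthovanadate, 1.2 mM DTT, 1 µM [γ-33P]ATP, 50-400 ng enzyme, 1% DMSO; 30 °C, 80 min. Substrates: B-Raf-VE, MEK1 KM; CDK2/CycA, histone H1; CK2-A1, casein; COT, autophosphorylation. IC50 from 10 concentrations; 33Pi incorporation by scintillation.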

Homo sapiens [10] = species: Homo sapiens; assay: Induction of apoptosis in HDMEC at 2.1 uM after 5 hrs; format: functional
Outline: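 Positive-control condition: HDMEC treated 5 h at 2.1 µM. Adherent cells plus supernatant stained for cleaved caspase-3 and analysed by FACS as percent apoptotic cells. Repeated three times.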

Sequence of Vascular endothelial growth factor receptor 3 (P35916 whole entry): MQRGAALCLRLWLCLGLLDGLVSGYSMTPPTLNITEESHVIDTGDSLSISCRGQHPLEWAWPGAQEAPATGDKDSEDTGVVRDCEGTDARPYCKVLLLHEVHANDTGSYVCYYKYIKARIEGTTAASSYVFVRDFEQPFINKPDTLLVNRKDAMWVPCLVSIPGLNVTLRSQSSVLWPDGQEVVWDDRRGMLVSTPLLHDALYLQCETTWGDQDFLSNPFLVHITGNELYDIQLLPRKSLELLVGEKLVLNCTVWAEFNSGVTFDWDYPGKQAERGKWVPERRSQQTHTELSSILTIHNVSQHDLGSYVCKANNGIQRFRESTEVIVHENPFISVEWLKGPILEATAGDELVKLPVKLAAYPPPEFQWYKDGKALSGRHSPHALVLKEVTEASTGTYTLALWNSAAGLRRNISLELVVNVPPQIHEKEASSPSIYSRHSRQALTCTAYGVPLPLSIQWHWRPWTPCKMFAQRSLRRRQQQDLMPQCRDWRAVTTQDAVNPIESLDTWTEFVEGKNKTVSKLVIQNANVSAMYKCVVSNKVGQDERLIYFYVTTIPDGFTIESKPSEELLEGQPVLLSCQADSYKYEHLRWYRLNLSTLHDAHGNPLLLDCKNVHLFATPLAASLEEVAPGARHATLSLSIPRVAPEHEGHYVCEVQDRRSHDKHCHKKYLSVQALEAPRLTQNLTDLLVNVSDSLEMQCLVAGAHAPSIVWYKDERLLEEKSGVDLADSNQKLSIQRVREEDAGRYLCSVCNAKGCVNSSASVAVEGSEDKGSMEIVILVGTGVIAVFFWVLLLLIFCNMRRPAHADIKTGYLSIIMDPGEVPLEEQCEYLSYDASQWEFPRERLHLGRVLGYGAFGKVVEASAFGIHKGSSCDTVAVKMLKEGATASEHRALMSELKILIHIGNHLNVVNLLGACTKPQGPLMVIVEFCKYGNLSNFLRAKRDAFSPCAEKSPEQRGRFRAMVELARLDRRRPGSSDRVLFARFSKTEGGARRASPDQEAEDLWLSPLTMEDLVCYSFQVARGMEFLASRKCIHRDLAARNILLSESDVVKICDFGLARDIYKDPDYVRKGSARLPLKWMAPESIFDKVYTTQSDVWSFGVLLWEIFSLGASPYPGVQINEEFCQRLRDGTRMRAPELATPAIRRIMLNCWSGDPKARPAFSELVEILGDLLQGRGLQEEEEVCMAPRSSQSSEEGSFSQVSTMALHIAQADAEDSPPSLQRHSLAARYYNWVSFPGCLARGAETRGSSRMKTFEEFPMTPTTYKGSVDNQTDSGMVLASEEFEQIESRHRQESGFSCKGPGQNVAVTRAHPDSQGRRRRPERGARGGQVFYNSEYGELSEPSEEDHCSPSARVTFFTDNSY
Sequence of Angiopoietin-1 receptor (Q02763 whole entry): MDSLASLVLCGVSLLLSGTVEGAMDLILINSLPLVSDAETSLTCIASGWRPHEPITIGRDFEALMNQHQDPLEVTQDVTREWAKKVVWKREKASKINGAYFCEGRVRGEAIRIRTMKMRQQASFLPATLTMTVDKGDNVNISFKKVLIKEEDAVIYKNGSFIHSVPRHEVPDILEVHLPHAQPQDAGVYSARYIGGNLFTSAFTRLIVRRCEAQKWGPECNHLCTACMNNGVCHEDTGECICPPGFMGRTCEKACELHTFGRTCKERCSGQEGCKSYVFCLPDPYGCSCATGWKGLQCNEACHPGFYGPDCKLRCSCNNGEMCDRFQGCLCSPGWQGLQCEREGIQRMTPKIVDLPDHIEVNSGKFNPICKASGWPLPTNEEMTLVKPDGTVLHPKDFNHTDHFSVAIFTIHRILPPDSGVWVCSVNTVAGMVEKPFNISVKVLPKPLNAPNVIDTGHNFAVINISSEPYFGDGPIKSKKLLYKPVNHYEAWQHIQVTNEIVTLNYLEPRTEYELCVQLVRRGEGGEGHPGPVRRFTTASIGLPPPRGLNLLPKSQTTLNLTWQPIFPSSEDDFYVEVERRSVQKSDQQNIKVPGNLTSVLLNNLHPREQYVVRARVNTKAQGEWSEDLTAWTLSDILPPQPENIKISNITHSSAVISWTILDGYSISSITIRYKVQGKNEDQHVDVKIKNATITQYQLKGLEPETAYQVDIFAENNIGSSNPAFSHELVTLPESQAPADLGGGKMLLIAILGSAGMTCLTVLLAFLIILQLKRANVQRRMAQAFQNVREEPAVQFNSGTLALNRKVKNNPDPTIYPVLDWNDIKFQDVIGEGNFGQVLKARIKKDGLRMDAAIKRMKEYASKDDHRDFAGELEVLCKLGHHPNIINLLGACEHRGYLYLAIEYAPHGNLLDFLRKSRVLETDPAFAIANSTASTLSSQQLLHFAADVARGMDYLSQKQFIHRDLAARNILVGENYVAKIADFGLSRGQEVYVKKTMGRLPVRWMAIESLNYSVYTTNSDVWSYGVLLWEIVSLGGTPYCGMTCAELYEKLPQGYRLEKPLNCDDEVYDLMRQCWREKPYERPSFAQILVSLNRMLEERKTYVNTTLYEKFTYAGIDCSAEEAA
Sequence of Proto-oncogene tyrosine-protein kinase Src (P12931 2-536 limits assumed): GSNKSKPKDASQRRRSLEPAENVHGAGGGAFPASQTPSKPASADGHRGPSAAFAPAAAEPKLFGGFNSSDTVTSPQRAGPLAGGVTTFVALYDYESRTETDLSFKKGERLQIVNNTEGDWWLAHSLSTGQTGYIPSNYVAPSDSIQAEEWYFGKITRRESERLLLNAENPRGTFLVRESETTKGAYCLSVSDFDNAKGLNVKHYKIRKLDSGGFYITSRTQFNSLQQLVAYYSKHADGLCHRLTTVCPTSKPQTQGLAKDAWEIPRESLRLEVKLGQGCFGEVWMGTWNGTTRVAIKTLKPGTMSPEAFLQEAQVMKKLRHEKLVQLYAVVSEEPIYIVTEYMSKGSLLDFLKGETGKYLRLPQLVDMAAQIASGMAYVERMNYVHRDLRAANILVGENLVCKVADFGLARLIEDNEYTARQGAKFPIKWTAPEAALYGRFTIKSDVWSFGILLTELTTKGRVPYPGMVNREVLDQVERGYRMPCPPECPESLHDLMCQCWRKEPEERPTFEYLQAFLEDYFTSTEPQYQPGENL
Sequence of Insulin-like growth factor 1 receptor (P08069 31-736 limits assumed): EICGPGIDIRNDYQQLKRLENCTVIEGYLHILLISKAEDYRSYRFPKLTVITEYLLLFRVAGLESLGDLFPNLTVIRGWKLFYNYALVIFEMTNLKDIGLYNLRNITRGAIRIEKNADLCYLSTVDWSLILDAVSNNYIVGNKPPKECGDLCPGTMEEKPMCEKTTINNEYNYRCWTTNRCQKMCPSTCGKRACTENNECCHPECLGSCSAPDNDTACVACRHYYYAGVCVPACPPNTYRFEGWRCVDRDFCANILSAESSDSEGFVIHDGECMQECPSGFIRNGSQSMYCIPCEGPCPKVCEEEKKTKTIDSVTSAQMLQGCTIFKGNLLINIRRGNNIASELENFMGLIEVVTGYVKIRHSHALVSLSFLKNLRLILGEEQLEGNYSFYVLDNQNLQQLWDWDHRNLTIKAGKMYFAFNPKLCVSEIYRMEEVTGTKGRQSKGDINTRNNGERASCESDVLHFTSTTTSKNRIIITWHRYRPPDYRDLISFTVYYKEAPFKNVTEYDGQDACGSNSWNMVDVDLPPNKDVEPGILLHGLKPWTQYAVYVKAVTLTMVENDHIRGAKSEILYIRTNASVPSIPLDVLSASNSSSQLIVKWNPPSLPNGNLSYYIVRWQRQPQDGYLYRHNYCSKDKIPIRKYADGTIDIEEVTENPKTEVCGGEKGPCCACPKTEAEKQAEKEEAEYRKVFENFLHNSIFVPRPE
Sequence of Insulin-like growth factor 1 receptor (P08069 741-1367 limits assumed): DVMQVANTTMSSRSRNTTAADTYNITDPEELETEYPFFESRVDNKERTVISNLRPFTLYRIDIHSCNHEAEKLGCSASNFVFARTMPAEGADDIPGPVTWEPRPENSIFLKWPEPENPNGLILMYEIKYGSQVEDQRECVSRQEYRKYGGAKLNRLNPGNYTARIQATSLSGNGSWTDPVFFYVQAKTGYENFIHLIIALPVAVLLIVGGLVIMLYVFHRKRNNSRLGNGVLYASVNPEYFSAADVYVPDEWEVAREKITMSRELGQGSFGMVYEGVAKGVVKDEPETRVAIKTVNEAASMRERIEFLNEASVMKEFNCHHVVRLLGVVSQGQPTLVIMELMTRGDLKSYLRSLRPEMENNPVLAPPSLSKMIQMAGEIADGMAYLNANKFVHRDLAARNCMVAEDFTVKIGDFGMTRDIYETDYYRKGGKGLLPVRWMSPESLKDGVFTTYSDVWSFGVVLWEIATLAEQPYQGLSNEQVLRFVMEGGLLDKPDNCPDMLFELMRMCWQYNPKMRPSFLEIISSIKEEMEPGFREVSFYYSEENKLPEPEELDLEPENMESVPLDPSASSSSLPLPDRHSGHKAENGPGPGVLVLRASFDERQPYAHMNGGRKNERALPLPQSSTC
Sequence of Casein kinase II subunit alpha (P68400 whole entry, the tested form may be a part): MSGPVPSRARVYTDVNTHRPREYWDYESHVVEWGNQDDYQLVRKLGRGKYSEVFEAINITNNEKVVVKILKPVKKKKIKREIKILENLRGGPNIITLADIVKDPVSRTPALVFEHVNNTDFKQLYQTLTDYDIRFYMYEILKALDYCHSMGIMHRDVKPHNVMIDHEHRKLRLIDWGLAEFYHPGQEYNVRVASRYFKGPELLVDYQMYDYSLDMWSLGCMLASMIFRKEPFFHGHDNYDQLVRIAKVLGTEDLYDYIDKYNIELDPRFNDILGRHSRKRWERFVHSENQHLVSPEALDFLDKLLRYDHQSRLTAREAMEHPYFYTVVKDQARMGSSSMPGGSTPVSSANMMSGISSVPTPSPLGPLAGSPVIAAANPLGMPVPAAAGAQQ

IC50 (Ephrin type-B receptor 4) | IC50 (Angiopoietin-1 receptor) | IC50 [2] | IC50 [3] | IC50 [4] | IC50 [5] | IC50 [6] | IC50 [7] | IC50 [8] | IC50 [9] | SMILES | inhibition (Homo sapiens [1]) | Activity (Homo sapiens [10])
44 µM | 26 µM | 4.5 µM | 34 µM | 8.7 µM | 5.6 µM | 3.1 µM | 22 µM |  |  | COc1cc(C2=C(c3cn(COCC[Si](C)(C)C)c4ccccc34)CNC2=O)cc(OC)c1OC | 30% | 
 | 11 µM | 9.1 µM | 36 µM | 18 µM | 1.7 µM | 1.6 µM |  | 36 µM | > 50 µM | COc1cc(C2=C(c3cn(COCc4ccccc4)c4ccccc34)CNC2=O)cc(OC)c1OC |  | 
 |  |  |  |  |  |  |  |  |  | CN[C@@H]1C[C@H]2O[C@@](C)([C@@H]1OC)n1c3ccccc3c3c4c(c5c6ccccc6n2c5c31)C(=O)NC4 |  | 63.9%
